Test results as given in publication PMC6683736 (The Journal of Cell Biology, 2019).

Experiments:
Xenopus embryos = assay: Junctional localization in gastrula-stage embryos; type: in vivo, Xenopus laevis; conditions: live confocal, mNeon-tagged
In short: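 Embryos were microinjected in the animal hemisphere with mRNAs, either at the two-cell stage (each cell twice) or at the four-cell stage (once). They were raised to gastrula stage (10.5–12) and live-imaged by confocal. mNeon-tagged protein was coexpressed with BFP-ZO-1 (tight junction marker) and PLEKHA7-mCherry (adherens junction marker), and the junctional-to-cytosolic intensity ratio was quantified.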

Dlg1 = assay: Coimmunoprecipitation of SGEF constructs with GFP-Dlg1, HEK293FT lysates; type: binding, Mouse; conditions: GFP-trap nanobodies, WB
In short: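 HEK293FT cells were co-transfected by calcium phosphate; medium was changed at 24 h and cells harvested at 48 h. Lysis was in Tris-HCl pH 7.4, MgCl2, 150 mM NaCl, 1% Triton X-100 and protease inhibitors. Equal protein was incubated with GFP-Trap beads for 1 h at 4°C, washed four times, then immunoblotted with anti-GFP and anti-myc (or anti-His).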

Scribble = assay: Coimmunoprecipitation of SGEF constructs with GFP-Scribble, HEK293FT lysates; type: binding, Human; conditions: GFP-trap nanobodies, WB

**Q.** How did the “localization at apical junctional complex” value (Xenopus embryos) turn out when “mNeon-RhoG: mNeon-tagged small GTPase RhoG, 1–191” was run?
**A.** The value was “more broadly localized along the lateral membrane”.

B1: SGEF 1–350: SGEF deletion mutant 1–350 (protein)
chain: MDGESEVDFSSNSITPLWRRRSIPQPHQVLGRSKPRPQSYQSPNGLLITDFPVEDGGTLLAAQIPAQVPTASDSRTVHRSPLLLGAQRRAVANGGTASPEYRAASPRLRRPKSPKLPKAVPGGSPKSPANGAVTLPAPPPPPVLRPPRTPNAPAPCTPEEDLTGLTASPVPSPTANGLAANNDSPGSGSQSGRKAKDPERGLFPGPQKSSSEQKLPLQRLPSQENELLENPSVVLSTNSPAALKVGKQQIIPKSLASEIKISKSNNQNVEPHKRLLKVRSMVEGLGGPLGHAGEESEVDNDVDSPGSLRRGLRSTSYRRAVVSGFDFDSPTSSKKKNRMSQPVLKVVMED
modifications: left off: myc (inferred from the legend of Figure 2), end not stated, kept
**Q.** With B1 as the molecule, how does the “interaction with Dlg1” value (Dlg1) read?
**A.** Its value is “able to bind to Dlg1”.

B2: 414–871: C-terminal half of SGEF: DH-PH domain, SH3 domain and PBM (protein, UniProt Q96DR7 414-871, looked up, fragment)
chain: LRSTWSQLSAVKRKGLSQTVSQEERKRQEAIFEVISSEHSYLLSLEILIRMFKNSKELSDTMTKTERHHLFSNITDVCEASKKFFIELEARHQNNIFIDDISDIVEKHTASTFDPYVKYCTNEVYQQRTLQKLLATNPSFKEVLSRIESHEDCRNLPMISFLILPMQRVTRLPLLMDTICQKTPKDSPKYEVCKRALKEVSKLVRLCNEGARKMERTEMMYTINSQLEFKIKPFPLVSSSRWLVKRGELTAYVEDTVLFSRRTSKQQVYFFLFNDVLIITKKKSEESYNVNDYSLRDQLLVESCDNEELNSSPGKNSSTMLYSRQSSASHLFTLTVLSNHANEKVEMLLGAETQSERARWITALGHSSGKPPADRTSLTQVEIVRSFTAKQPDELSLQVADVVLIYQRVSDGWYEGERLRDGERGWFPMECAKEITCQATIDKNVERMGRLLGLETNV
**Q.** Which “interaction with Dlg1” value (Dlg1) does the source give for B2 here?
**A.** The value was “showed no binding”.

B3: Gly 45 residue for Pro: SGEF with Gly 45 replaced by Pro (protein, UniProt Q96DR7 1-871, looked up, variant G45P)
Rho guanine nucleotide …: MDGESEVDFSSNSITPLWRRRSIPQPHQVLGRSKPRPQSYQSPNPLLITDFPVEDGGTLLAAQIPAQVPTASDSRTVHRSPLLLGAQRRAVANGGTASPEYRAASPRLRRPKSPKLPKAVPGGSPKSPANGAVTLPAPPPPPVLRPPRTPNAPAPCTPEEDLTGLTASPVPSPTANGLAANNDSPGSGSQSGRKAKDPERGLFPGPQKSSSEQKLPLQRLPSQENELLENPSVVLSTNSPAALKVGKQQIIPKSLASEIKISKSNNQNVEPHKRLLKVRSMVEGLGGPLGHAGEESEVDNDVDSPGSLRRGLRSTSYRRAVVSGFDFDSPTSSKKKNRMSQPVLKVVMEDKEKFSSLGRIKKKMLKGQGTFDGEENAVLYQNYKEKALDIDSDEESEPKEQKSDEKIVIHHKPLRSTWSQLSAVKRKGLSQTVSQEERKRQEAIFEVISSEHSYLLSLEILIRMFKNSKELSDTMTKTERHHLFSNITDVCEASKKFFIELEARHQNNIFIDDISDIVEKHTASTFDPYVKYCTNEVYQQRTLQKLLATNPSFKEVLSRIESHEDCRNLPMISFLILPMQRVTRLPLLMDTICQKTPKDSPKYEVCKRALKEVSKLVRLCNEGARKMERTEMMYTINSQLEFKIKPFPLVSSSRWLVKRGELTAYVEDTVLFSRRTSKQQVYFFLFNDVLIITKKKSEESYNVNDYSLRDQLLVESCDNEELNSSPGKNSSTMLYSRQSSASHLFTLTVLSNHANEKVEMLLGAETQSERARWITALGHSSGKPPADRTSLTQVEIVRSFTAKQPDELSLQVADVVLIYQRVSDGWYEGERLRDGERGWFPMECAKEITCQATIDKNVERMGRLLGLETNV
**Q.** B3 was tested. Which “interaction with Scribble” value (Scribble) did it give?
**A.** Its value is “abolished the interaction”.

B4: T49A (protein, UniProt Q96DR7 1-871, looked up, variant T49A)
Rho guanine nucleotide …: MDGESEVDFSSNSITPLWRRRSIPQPHQVLGRSKPRPQSYQSPNGLLIADFPVEDGGTLLAAQIPAQVPTASDSRTVHRSPLLLGAQRRAVANGGTASPEYRAASPRLRRPKSPKLPKAVPGGSPKSPANGAVTLPAPPPPPVLRPPRTPNAPAPCTPEEDLTGLTASPVPSPTANGLAANNDSPGSGSQSGRKAKDPERGLFPGPQKSSSEQKLPLQRLPSQENELLENPSVVLSTNSPAALKVGKQQIIPKSLASEIKISKSNNQNVEPHKRLLKVRSMVEGLGGPLGHAGEESEVDNDVDSPGSLRRGLRSTSYRRAVVSGFDFDSPTSSKKKNRMSQPVLKVVMEDKEKFSSLGRIKKKMLKGQGTFDGEENAVLYQNYKEKALDIDSDEESEPKEQKSDEKIVIHHKPLRSTWSQLSAVKRKGLSQTVSQEERKRQEAIFEVISSEHSYLLSLEILIRMFKNSKELSDTMTKTERHHLFSNITDVCEASKKFFIELEARHQNNIFIDDISDIVEKHTASTFDPYVKYCTNEVYQQRTLQKLLATNPSFKEVLSRIESHEDCRNLPMISFLILPMQRVTRLPLLMDTICQKTPKDSPKYEVCKRALKEVSKLVRLCNEGARKMERTEMMYTINSQLEFKIKPFPLVSSSRWLVKRGELTAYVEDTVLFSRRTSKQQVYFFLFNDVLIITKKKSEESYNVNDYSLRDQLLVESCDNEELNSSPGKNSSTMLYSRQSSASHLFTLTVLSNHANEKVEMLLGAETQSERARWITALGHSSGKPPADRTSLTQVEIVRSFTAKQPDELSLQVADVVLIYQRVSDGWYEGERLRDGERGWFPMECAKEITCQATIDKNVERMGRLLGLETNV
**Q.** With B4 as the molecule, how does the “interaction with Scribble” value (Scribble) read?
**A.** Its value is “completely abolish the interaction”.

B5: SGEF ΔETNV: SGEF with deletion of the PBM, 1–867 (protein)
chain: MDGESEVDFSSNSITPLWRRRSIPQPHQVLGRSKPRPQSYQSPNGLLITDFPVEDGGTLLAAQIPAQVPTASDSRTVHRSPLLLGAQRRAVANGGTASPEYRAASPRLRRPKSPKLPKAVPGGSPKSPANGAVTLPAPPPPPVLRPPRTPNAPAPCTPEEDLTGLTASPVPSPTANGLAANNDSPGSGSQSGRKAKDPERGLFPGPQKSSSEQKLPLQRLPSQENELLENPSVVLSTNSPAALKVGKQQIIPKSLASEIKISKSNNQNVEPHKRLLKVRSMVEGLGGPLGHAGEESEVDNDVDSPGSLRRGLRSTSYRRAVVSGFDFDSPTSSKKKNRMSQPVLKVVMEDKEKFSSLGRIKKKMLKGQGTFDGEENAVLYQNYKEKALDIDSDEESEPKEQKSDEKIVIHHKPLRSTWSQLSAVKRKGLSQTVSQEERKRQEAIFEVISSEHSYLLSLEILIRMFKNSKELSDTMTKTERHHLFSNITDVCEASKKFFIELEARHQNNIFIDDISDIVEKHTASTFDPYVKYCTNEVYQQRTLQKLLATNPSFKEVLSRIESHEDCRNLPMISFLILPMQRVTRLPLLMDTICQKTPKDSPKYEVCKRALKEVSKLVRLCNEGARKMERTEMMYTINSQLEFKIKPFPLVSSSRWLVKRGELTAYVEDTVLFSRRTSKQQVYFFLFNDVLIITKKKSEESYNVNDYSLRDQLLVESCDNEELNSSPGKNSSTMLYSRQSSASHLFTLTVLSNHANEKVEMLLGAETQSERARWITALGHSSGKPPADRTSLTQVEIVRSFTAKQPDELSLQVADVVLIYQRVSDGWYEGERLRDGERGWFPMECAKEITCQATIDKNVERMGRLLGL
modifications: left off: myc (inferred from the legends of Figures 1 and 2), end not stated, kept
**Q.** B5 was tested. Which “interaction with Dlg1” value (Dlg1) did it give?
**A.** The value was “still interacted efficiently with Dlg1”.

**Q.** What about the “interaction with Scribble” value (Scribble) of the same molecule?
**A.** Its value is “no effect on the ability of SGEF to bind to Scribble”.
